Data taken from publication PMC4851236 (Nature, 2016).
Entries after “also recorded” stand apart in the source; their conditions may differ.

Key:
TR146 cells [1] = experiment: Western blotting of phospho-MKP1 and c-Fos induction; assay type: cell-based, human; conditions: for Induction of p-MKP1 and c-Fos: serum-free DMEM, 2 h post-stimulation, Western blot, Ece1-I-VIII incubated at 1.5 – 70 µM (Fig. 2a: 1.5 µM); for Induction of p-MKP1 and c-Fos by peptide fragments: 15 µM, 2 h, individually or in combination
In short: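 Serum-starved TR146 cells treated for 2 h in serum-free DMEM, then lysed on ice for 30 min in modified RIPA buffer (pH 7.4) with protease and phosphatase inhibitors. 20 µg protein resolved on 12% SDS-PAGE and transferred to nitrocellulose. Blots probed for phospho-MKP1 and c-Fos (primary 1:1000, HRP secondary 1:10,000), detected by chemiluminescence. α-actin used as loading control.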

TR146 cells [2] = experiment: Cytokine determination in culture supernatants; assay type: cell-based, human; conditions: for Induction of cytokines (G-CSF) by peptide fragments: 15 µM, 24 h, individually or in combination
TR146 cells [3] = experiment: Cell damage assay; assay type: cell-based, human; conditions: for Induction of damage (LDH release): Ece1-I-VIII at 70 µM (Fig. 2b); for Damage of epithelial cells (LDH release) by peptide fragments: 70 µM, 24 h, individually or in combination
In short: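 Confluent TR146 cells serum-starved overnight, then exposed to test peptides for 24 h in serum-free DMEM. Culture supernatants assayed for lactate dehydrogenase activity with a colorimetric cytotoxicity kit. Activity quantified against a recombinant porcine LDH standard curve.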

[4] = FRET intercalation into phospholipid liposomes; conditions: phospholipid liposomes (DOPC with or without cholesterol), 100 mM KCl, 5 mM HEPES, pH 7.0
In short: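 Probe-dilution FRET assay. Phospholipid liposomes carried 1% (mol/mol) each of donor NBD-PE and acceptor rhodamine-PE. Lipids were dried from chloroform, taken up in 100 mM KCl, 5 mM HEPES, pH 7.0, and tip-sonicated. They then went through three 30 min cycles of 60°C heating and 4°C cooling and were held at 4°C for at least 12 h. After test peptide addition, intercalation was read as the rise in the donor (531 nm) to acceptor (593 nm) intensity ratio.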

[5] = Impedance spectroscopy of tethered bilayer lipid membranes; conditions: tBLMs, DOPC with or without cholesterol, 100 mM KCl, 5 mM HEPES, pH 7.0, room temperature
In short: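 tBLMs (10% tethering, 90% spacer lipids) were formed by solvent exchange from 3 mM lipid in ethanol, then buffered in 100 mM KCl, 5 mM HEPES, pH 7.0. Membranes were rinsed three times with buffer. Conductance and capacitance were recorded for 20 min before test peptide was injected at various concentrations, all at room temperature. Concentration-dependent conductance changes were averaged.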

TR146 cells [6] = experiment: Calcium flux; assay type: cell-based, human; conditions: Fura-2, readings up to 3 h
In short: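 Confluent TR146 monolayers loaded for 1 h at 37°C/5% CO2 with Fura-2 (2.5 mM stock in Pluronic F-127/DMSO) plus probenecid in HEPES-buffered saline (2 mM CaCl2, 10 mM glucose, pH 7.4). Dye then replaced by saline. Baseline read for 10 min at excitation 340 nm/emission 520 nm. Peptides added at different concentrations. Cytosolic calcium expressed as a fluorescence ratio.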

Planar lipid bilayers = conditions: 5 mM HEPES, 100 mM KCl, pH 7.0, 37°C, Ece1-III62–93 0.125 µM (DOPC), Ece1-III62–92K 4 µM
In short: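 Montal-Mueller planar bilayers were bathed in 5 mM HEPES, 100 mM KCl, pH 7.0 (specific conductivity 17.2 mS/cm) at 37°C. Test peptide was added and membrane current was recorded for permeabilization events up to rupture.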

[7] = Circular dichroism spectroscopy; assay type: physicochemical; conditions: 15 µM peptide, 100 mM KCl, 5 mM HEPES, pH 7
In short: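 Peptide at 15 µM in 100 mM KCl, 5 mM HEPES, pH 7.0, in a 1.0 mm quartz cuvette, run at 25°C and 40°C. Spectra are the average of four scans, collected at 1 nm intervals with 2 nm bandwidth.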

TR146 cells [8] = experiment: Transcription factor; assay type: cell-based, human; conditions: 3 h post-stimulation, sub-lytic concentrations
In short: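 Serum-starved TR146 cells treated for 3 h in serum-free DMEM. Nuclear proteins recovered by differential lysis. 5 µg nuclear extract assayed for c-Fos DNA binding by plate-based transcription factor ELISA. Results expressed as fold-change in A450nm relative to resting cells.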

[9] = test system: multiple human epithelial cell types; experiment: Direct lysis of epithelial cells; assay type: cell-based; conditions: not shown
red blood cells = experiment: Hemolysis of red blood cells; assay type: cell-based; conditions: not shown
TR146 cells [10] = experiment: Whole cell patch clamp; assay type: cell-based, human; conditions: membrane potential −60 mV, room temperature
In short: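 TR146 cells cultured 48 h and recorded at 10–30% confluence while superfused with modified Krebs solution (pH 7.4). Pipettes 5–7 MΩ, filled with potassium acetate/KCl/HEPES/EGTA solution (free Ca2+ 40 nM). Current-voltage curves from 1 s steps, −100 to +50 mV. Treatments added to superfusate at final concentration, with vehicle controls and an ionomycin positive control. Cells analysed counted per condition.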

Substance	Induction of p-MKP1 and c-Fos (TR146 cells [1])	Induction of G-CSF secretion (TR146 cells [2]; 24 h post-stimulation)	Induction of damage (LDH release) (TR146 cells [3]; 24 h post-stimulation)	Intercalation into lipid membranes (FRET) [4]	Permeabilization of tethered lipid membranes (conductance) [5]	Calcium influx (intracellular calcium level) (TR146 cells [6])	Induction of p-MKP1 and c-Fos by peptide fragments (TR146 cells [1])	Induction of cytokines (G-CSF) by peptide fragments (TR146 cells [2])	Damage of epithelial cells (LDH release) by peptide fragments (TR146 cells [3])	Lesions induced in planar lipid membranes (Planar lipid bilayers)	Secondary structure by circular dichroism [7]	also measured
Ece1-III62–93AA: Ece1-III62–93 with C-terminal KR motif substituted to AA	still induced	still induced	significantly reduced	did not affect membrane intercalation	significantly reduced	significantly reduced	–	–	–	–	–	–
Ece1-III86–93: C-terminal hydrophilic region of Ece1-III62–93 (KAFKGNKR; UniProt Q07730 86-93, looked up, fragment)	–	–	–	–	–	–	Neither	Neither	Neither	–	–	–
Ece1-III62–85: N-terminal hydrophobic region of Ece1-III62–93	–	–	–	–	–	–	Neither	Neither	Neither	–	–	–
SIIGIIMGILGNIPQVIQIIMSIVKAFKGNK [Ece1-III62–92K]	induces	induces	induces	induces	induces	induces	–	–	–	heterogeneous and transient lesions leading to membrane rupture	α-helical	Induction of IL-1α secretion (TR146 cells [2]; 24 h post-stimulation): induces
SIIGIIMGILGNIPQVIQIIMSIVKAFKGNKR [Ece1-III62–93]	induced	–	induced	able to efficiently intercalate; also recorded: slightly enhanced intercalation for pure DOPC	enhanced in the presence of cholesterol	associated with calcium influx	–	–	–	heterogeneous and transient lesions leading finally to a rupture of the membrane	α-helical conformation	Concentrations sufficient to induce c-Fos DNA binding (TR146 cells [8]): 1.5 to 15 µM; Concentrations required to induce damage-associated cytokine IL-1α (TR146 cells [2]; 24 h post-stimulation): 70 µM; Concentrations required to induce damage-associated cytokine IL-6 (TR146 cells [2]; 24 h post-stimulation): 70 µM; Concentrations sufficient to induce G-CSF (TR146 cells [2]; 24 h post-stimulation): 1.5 to 15 µM; Concentrations sufficient to induce GM-CSF (TR146 cells [2]; 24 h post-stimulation): 1.5 to 15 µM; Induction of cytokines (TR146 cells [2]; 24 h post-stimulation, peptides 1.5 – 70 µM): induced; Concentrations required to induce damage (LDH release) (TR146 cells [3]; 24 h post-stimulation): 70 µM; Direct lysis of multiple human epithelial cell types [9]: directly lyse multiple human epithelial cell types; Hemolysis of red blood cells (red blood cells): induce hemolysis of red blood cells; Evoked current in epithelial cells (patch clamp) (TR146 cells [10]): causes an inward current
